# KCNK3 inh – human KCNK3 channel inhibitors, primary screen, CHO cells, FluxOR thallium flux, B-score; Potassium channel subfamily K member 3 (Homo sapiens), O14649; AID 602410, 2012; B-score at 10 µM; 0.84% of 340,000 active; FluxOR fluorescence; active compounds read low;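 active = B-score under library mean minus 4 SD, starting fluorescence ratio at most library mean plus 5 SD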;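 note: more negative B-score means stronger inhibition of thallium flux through KCNK3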
# hERG protect – hERG rescue from dofetilide block, primary screen, cell-based, CHO-hERG, FluxOR thallium flux, dofetilide IC70; dofetilide IC70 present; activation (rescue from dofetilide block), less the hit threshold, % at 10 µM; 0.51% of 310,000 active; Voltage-gated inwardly rectifying potassium channel KCNH2 (Homo sapiens), Q12809;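 active = activation above the mean of controls blocked by dofetilide plus 5 SD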;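 note: thallium influx through hERG after potassium depolarization seen as dye fluorescence rise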
# Kir21 block – inhibitors of mouse Kir2.1 inward-rectifier potassium channel | Inward rectifier potassium channel 2 (Mus musculus), P35561 | HEK293-Kir2.1, FluxOR thallium flux fluorescence; active compounds read low | B-score at 10 µM | 0.85% of 310,000 active;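 active = fluorescence ratio B-score at or below minus 3 SD of library scores, with starting-brightness B-score within 2 SD, cut at about -4.2 in these data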;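 note: channel flux triggered by added potassium and thallium sulfate stimulus; B-score of peak minus minimum fluorescence over baseline after thallium stimulus; more negative B-score means stronger Kir2.1 block with less thallium influx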
# KCNQ1 block – inhibitors of human KCNQ1 channel, primary screen, cell-based, thallium flux, high-throughput; Potassium voltage-gated channel subfamily KQT member 1 (Homo sapiens), P51787; CHO-K1 KCNQ1, FluxOR thallium flux fluorescence; active compounds read high; B-score at 10 µM; 1.3% of 310,000 active; AID 2642, 2010;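 active = compounds whose thallium flux B-score, printed positive for inhibition, exceeds three library SD while starting fluorescence stays within three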;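 note: channel opened by potassium depolarization with thallium stimulus after 20 min compound exposure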
# Target sequence (P51787 whole entry, looked up): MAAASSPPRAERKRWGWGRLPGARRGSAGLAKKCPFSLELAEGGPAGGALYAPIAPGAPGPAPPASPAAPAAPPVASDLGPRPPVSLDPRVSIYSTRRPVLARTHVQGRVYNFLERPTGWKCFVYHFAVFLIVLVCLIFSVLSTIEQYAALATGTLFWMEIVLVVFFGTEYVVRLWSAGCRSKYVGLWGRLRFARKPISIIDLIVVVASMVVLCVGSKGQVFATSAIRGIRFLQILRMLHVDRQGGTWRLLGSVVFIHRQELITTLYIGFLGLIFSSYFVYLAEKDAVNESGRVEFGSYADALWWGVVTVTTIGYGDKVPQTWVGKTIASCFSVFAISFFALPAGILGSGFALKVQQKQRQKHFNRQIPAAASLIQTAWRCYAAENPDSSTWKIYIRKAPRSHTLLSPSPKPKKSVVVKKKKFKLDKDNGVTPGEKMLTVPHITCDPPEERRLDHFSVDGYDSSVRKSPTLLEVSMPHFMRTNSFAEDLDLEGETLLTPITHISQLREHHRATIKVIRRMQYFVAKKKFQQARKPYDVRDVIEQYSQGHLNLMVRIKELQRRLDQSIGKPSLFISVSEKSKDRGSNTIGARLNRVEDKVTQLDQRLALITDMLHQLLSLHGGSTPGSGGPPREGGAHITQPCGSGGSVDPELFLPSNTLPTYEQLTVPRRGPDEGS
# KCNQ1 act – potentiators or activators of KCNQ1 channel, primary screen, cell-based, thallium flux, high-throughput | 0.35% of 310,000 active | CHO-K1 KCNQ1, thallium flux FluxOR fluorescence; active compounds read high | AID 2648, 2010 | B-score at 10 µM | Potassium voltage-gated channel subfamily KQT member 1 (Homo sapiens), P51787;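 active = fluorescence ratio B-score, a plate-corrected score, at least three library SD, with initial intensity B-score within 5 SD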
#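 Doses: Single concentration per compound, DMSO matched to controls | Test system: KCNQ1-transfected CHO-K1 cells | Timing: 90 min dye loading and 20 min compound exposure, both at room temperature | Measured by: Kinetic FluxOR thallium fluorescence, 10-s 1-Hz baseline, 110-s post-stimulus read | Medium: Assay buffer with matched DMSO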
# KCNK9 inh – KCNK9 potassium channel inhibitors, primary screen, HEK293 cells, thallium flux | Potassium channel subfamily K member 9 (Homo sapiens), Q9NPC2 | FluxOR thallium flux fluorescence; active compounds read low | B-score at 10 µM | 1.2% of 310,000 active;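 active = ratio B-score over 3 SD below the library mean, with starting fluorescence within 5 SD of its mean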;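 note: negative B-score means less thallium flux so channel inhibition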
# An asterisk follows results filed as active; i = inactive; · = no result shown. Most compounds without a hit are left out; they make up all but 3.7% or so of the library.
SMILES,KCNK3 inh,hERG protect,Kir21 block,KCNQ1 block,KCNQ1 act,KCNK9 inh
CC(C)n1c(CSCc2ccc(Cl)cc2Cl)n[nH]c1=S,i,-6,-4.5*,i,i,i
CC(C)NC(=O)CCc1nc2cccnc2n1-c1ccccc1,i,-4,0.79,i,i,i
CCn1c(SCC(N)=O)nc2c(c1=O)C1(CCCC1)Cc1ccccc1-2,i,-4,-3.2,i,i,-6.7*
O=C(O)C(F)=C1c2ccccc2-c2ccccc21,i,0,1.8,i,i,i
O=C(Cc1ccccc1)NCC(=O)OCC(=O)c1ccc(Cl)cc1,i,-6,0.02,i,i,i
CCOC(=O)C1=C(C)N=C2SC(C(=O)OC)=CC(=O)N2C1c1ccc(F)cc1 (stereo not drawn),i,-13,-5.4*,i,i,i
CC1CN(CCN2CC(C)N(C=O)CC2C)C(C)CN1C=O (stereo not drawn),i,·,·,·,·,·
CCc1nc(Nc2ccc3c(c2)OCCO3)c2oc3ccccc3c2n1,i,-26,-1.2,i,i,-7.6*
O=C(NCCO)c1c(O)c2cccc3c2n(c1=O)CC3,i,-7,0.2,i,i,i
N#Cc1ccc(/C=N/NC(=O)c2cc(-c3cccs3)nc3ccccc23)cc1,i,-15,0.1,6*,i,i
Cc1cccc(NC(=O)c2cccc(NS(=O)(=O)c3ccc(Cl)cc3)c2)c1,i,-18,-0.2,10*,i,i
COC(=O)c1sccc1NC(=S)N1CCC(C)CC1,i,-15,0.15,i,i,i
COc1ccc(OC)c(C2=C/C(=C/c3ccccn3)C(=O)O2)c1,i,-15,-1.4,i,i,-7.6*
C=C(C)C(=O)OCC(O)COc1ccc(C(C)(C)c2ccc(OCC(O)COC(=O)C(=C)C)cc2)cc1 (stereo not drawn),-12*,-19,0.17,9*,i,i
CCC(C)c1ccccc1NC(=O)c1cc2cccc([N+](=O)[O-])c2[nH]1 (stereo not drawn),i,-11,0.77,8*,i,i
CCN(CC(=O)NCc1ccc(Cl)cc1)C(=O)CSc1ccc(F)cc1,i,-11,-4.5*,i,i,i
COc1cc(-c2cc(C(=O)Nc3cccc(C(C)=O)c3)c3ccccc3n2)cc(OC)c1OC,-11*,-15,-0.49,i,i,i
Cc1cccc(C)c1NC(=O)/C(C#N)=C/c1cccs1,i,2,-0.01,i,i,i
C(=N\NC(=Nc1ccccc1)c1ccccn1)/c1ccccn1,i,-3,1,i,i,i
COc1ccccc1NC(=O)C(C)OC(=O)Cc1ccsc1 (stereo not drawn),i,·,·,·,·,·
Cc1cc(C)cc(N(CCC#N)C(=O)COC(=O)c2nc3nc(C)cc(C)n3n2)c1,i,-7,-2,i,i,i
CC(=O)c1c(O)c(C)c(O)c2c1OC1=CC(=O)C(C(C)=O)C(=O)[C@@]12C (stereo partly drawn),i,-18,-1.2,7*,i,i
CCC1CCC2(CC1)NC(CO)(CO)CO2 (stereo not drawn),i,-10,-0.56,i,8*,i
O=C(NNc1c2ccccc2nc2ccccc12)c1ccccc1Cl,i,-3,-0.98,i,9*,i
COc1ccc(C2C(C(=O)c3cccs3)=C(O)C(=O)N2c2nnc(C)s2)cc1OC (stereo not drawn),i,-10,-1.1,11*,i,i
SMILES,KCNK3 inh,hERG protect,Kir21 block,KCNQ1 block,KCNQ1 act,KCNK9 inh
COC(=O)c1sc(NC(=O)c2ccco2)nc1C,i,-5,-1.9,i,i,i
Cc1ccc(C(=O)C2CCN(CC(=O)NC3CCCC3)CC2)cc1,i,-2,-0.05,i,i,i
Cc1cc(C)c(NC(=O)COC(=O)C2CCCCC2)c(C)c1,i,·,·,·,·,·
CC1CC(C)CN(S(=O)(=O)c2cccc(C(=O)N3CCN(c4ccc(F)cc4)CC3)c2)C1 (stereo not drawn),i,·,·,·,·,·
COC(=O)c1c(NS(=O)(=O)Cc2ccccc2)sc2c1CCCC2,i,18*,-0.48,i,13*,i
CC(C)c1ccc(C2C3=C(CC(C)(C)CC3=O)NC3=C2C(=O)c2ccccc23)cc1 (stereo not drawn),i,-7,-0.56,11*,i,i
COC(=O)c1cc(S(=O)(=O)N2CCC(c3cc(OC)ccc3OC)C2)c[nH]1 (stereo not drawn),i,-11,-3.4,i,i,i
CCOc1cc(CNCc2ccccc2)ccc1OCc1ccc(Cl)cc1,i,-21,-10,7*,i,i
Cc1c(CCOC(=O)CC23CC4CC(CC(C4)C2)C3)sc[n+]1Cc1ccccc1,i,-17,-1.8,7*,i,i
CC(=O)c1ccccc1NC(=O)c1ccc(N2CCCC2=O)cc1,i,-14,0.18,i,i,i
COC(=O)c1ccccc1NC(=O)Cn1cnc2ccc(S(=O)(=O)N3CCC(C)CC3)cc2c1=O,i,-1,1.4,i,i,i
Cc1ccc(S(=O)(=O)NCCSCc2ccccc2)cc1,i,-10,-5.7*,i,i,i
O=C1/C(=C/c2cccs2)Cc2ccccc21,i,-10,1.1,i,i,i
Cc1cc(=O)n2nc(N3CCC(C(=O)NCc4ccccc4F)CC3)sc2n1,i,-6,1.6,i,i,i
CN(c1ccccc1)S(=O)(=O)c1ccc(Cl)c(C(=O)Nc2nc3ccccc3[nH]2)c1,i,-6,-1.2,i,i,-7.1*
CCOC(=O)c1c(NC(=O)CSc2ncnc3[nH]ncc23)sc2c1CCC(C)C2 (stereo not drawn),i,-25,0.37,i,i,i
Cc1sc2ncnc(N3CCCCC3C)c2c1C (stereo not drawn),i,-14,-1.4,i,i,i
COc1ccc(N(CC(=O)N2CCN(Cc3ccccc3)CC2)S(C)(=O)=O)cc1Cl,i,-6,-1.3,i,i,i
O=C(/C=C/c1ccccc1)CC(=O)c1ccccc1O,i,15*,-1.4,i,i,i
COc1ccc2nc(NC(=O)CCNC(=O)c3ccco3)sc2c1,i,·,·,·,·,·
Nc1ccc(C(=O)N2N=C(c3ccccc3)CC2(O)C(F)(F)F)cc1 (stereo not drawn),i,-8,-1.7,i,i,i
CC(=O)c1cccc(NC(=O)C2=CN3CCS(=O)(=O)N=C3C=C2)c1,i,·,·,·,·,·

# From PubChem BioAssay
